Data reported in PMC2875079 (Journal of medicinal chemistry, 2010).

Assays:
SphKs = conditions: cited from earlier work
[1] = in water and DMSO; cited from earlier work
SphK1 = conditions: read-out: KM of SphK1 for sphingosine; cited from earlier work
SphK2 = conditions: read-out: KM of SphK2 for sphingosine; cited from earlier work
mouse SphK2 = target: T1, mouse SphK2 (Mus musculus, UniProt Q9JIA7); assay: Sphingosine kinase assay, recombinant SphK2; format: biochemical; conditions: for Inhibition of SphK2: at concentrations up to 100 μM
T1 sequence (Q9JIA7 1-617): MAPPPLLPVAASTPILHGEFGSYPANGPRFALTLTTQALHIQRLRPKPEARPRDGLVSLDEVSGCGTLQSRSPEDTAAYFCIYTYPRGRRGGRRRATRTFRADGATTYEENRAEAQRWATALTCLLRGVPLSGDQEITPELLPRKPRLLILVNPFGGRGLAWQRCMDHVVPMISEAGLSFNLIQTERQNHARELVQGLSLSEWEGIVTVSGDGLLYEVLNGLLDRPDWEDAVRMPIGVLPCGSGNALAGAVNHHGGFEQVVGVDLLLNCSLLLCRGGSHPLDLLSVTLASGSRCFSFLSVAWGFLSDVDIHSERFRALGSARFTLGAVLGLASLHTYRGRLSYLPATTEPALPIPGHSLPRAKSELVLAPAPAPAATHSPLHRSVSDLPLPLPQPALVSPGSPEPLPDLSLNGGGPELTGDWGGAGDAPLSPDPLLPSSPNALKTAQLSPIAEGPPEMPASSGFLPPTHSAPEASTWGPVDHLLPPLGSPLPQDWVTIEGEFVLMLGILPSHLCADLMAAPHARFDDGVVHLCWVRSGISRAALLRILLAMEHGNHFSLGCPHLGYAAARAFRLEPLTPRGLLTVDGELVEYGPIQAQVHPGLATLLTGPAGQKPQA

[2] = tested on: vascular smooth muscle cells; assay: Cell viability / cytotoxic response, Promega MultiTox-Fluor Assay; format: cell-based; conditions: 0.001 μM – 100 μM, Figure 3F
Outline: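 Rat aortic vascular smooth muscle cells, cultured in vitro. Test compound applied at 0.001–100 μM, with 20 μM cyclosporine A as comparator. Cytotoxicity read with the MultiTox-Fluor fluorescence kit. N=3 biological replicates; mean ± st dev; P < 0.05 marked.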

[3] = tested on: vascular smooth muscle cells; assay: Intracellular S1P concentration by LC/MS in serum-stimulated smooth muscle cells; format: cell-based, rat; conditions: pre-treated 30 min, then 10% serum; Figure 3C
Outline: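 Rat aortic smooth muscle cells were pre-treated with test compound for 30 min, then given 10% FBS for 12 h. Cells were washed in PBS and scraped into ice-cold MeOH, then extracted with CHCl3/0.1 M HCl containing 50 pmol C17 S1P internal standard. The organic phase was acetylated (acetic anhydride/pyridine). Analysis used C8 LC with […] ESI-MS/MS (BisAcS1P 462/402), quantified against calibration curves. N=2 biological replicates; mean ± st dev.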

[4] = tested on: vascular smooth muscle cells; assay: Cytotoxicity on visual microscopic inspection; format: cell-based; conditions: 10% FBS + compound (10 μM), light microscopy; Figure 3E
Outline: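 Rat aortic vascular smooth muscle cells were imaged by light microscopy at 20× magnification. Conditions were untreated control, 10% FBS, and 10% FBS plus test compound at 10 μM. Cytotoxicity was judged by visual inspection.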

[5] = tested on: vascular smooth muscle cells; assay: Smooth muscle cell proliferation, BrdU incorporation; format: cell-based, rat; conditions: pre-treated 30 min, 10% serum 24 hours, Figure 3D
Outline: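 Rat aortic vascular smooth muscle cells were pre-treated 30 min with a dose range of test compound, then stimulated with 10% FBS for 24 h. Proliferation was read as BrdU (10 μM) incorporation by immunoassay. N=6 biological replicates; mean ± st dev; P < 0.05 marked.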

Human SphK1 = Human SphK1 (Homo sapiens, UniProt Q9NYA1); assay: Sphingosine kinase assay, recombinant SphK1; format: biochemical; conditions: for Inhibition of SphK1: at concentrations up to 100 μM
[6] = target: diacylglycerol kinase type γ (Homo sapiens, UniProt P49619); assay: Specificity test at recombinant diacylglycerol kinase type γ; format: biochemical; conditions: at concentrations up to 100 μM
Sequence of diacylglycerol kinase type γ (P49619 whole entry): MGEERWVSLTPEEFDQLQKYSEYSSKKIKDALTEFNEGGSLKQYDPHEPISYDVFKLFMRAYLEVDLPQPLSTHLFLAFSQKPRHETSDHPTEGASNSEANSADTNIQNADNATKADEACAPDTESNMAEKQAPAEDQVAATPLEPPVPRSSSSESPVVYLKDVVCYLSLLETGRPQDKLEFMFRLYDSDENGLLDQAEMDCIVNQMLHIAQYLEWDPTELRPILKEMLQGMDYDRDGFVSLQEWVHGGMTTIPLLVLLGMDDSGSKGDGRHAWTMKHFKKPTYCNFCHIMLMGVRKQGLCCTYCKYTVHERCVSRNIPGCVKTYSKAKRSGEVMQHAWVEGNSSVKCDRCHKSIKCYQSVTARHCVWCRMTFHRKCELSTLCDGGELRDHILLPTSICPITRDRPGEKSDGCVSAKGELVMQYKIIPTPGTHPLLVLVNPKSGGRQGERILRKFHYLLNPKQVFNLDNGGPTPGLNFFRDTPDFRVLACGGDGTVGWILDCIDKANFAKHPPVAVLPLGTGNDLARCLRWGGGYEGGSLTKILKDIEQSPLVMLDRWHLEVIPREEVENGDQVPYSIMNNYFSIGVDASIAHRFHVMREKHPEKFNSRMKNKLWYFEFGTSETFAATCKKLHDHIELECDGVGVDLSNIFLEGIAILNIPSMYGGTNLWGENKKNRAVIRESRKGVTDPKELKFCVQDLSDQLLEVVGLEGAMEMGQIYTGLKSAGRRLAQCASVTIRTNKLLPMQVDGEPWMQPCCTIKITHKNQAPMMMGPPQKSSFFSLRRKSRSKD

[7] = target: T2, diacylglycerol kinase type δ1 (Homo sapiens, UniProt Q16760); assay: Specificity test at recombinant diacylglycerol kinase type δ1; format: biochemical; conditions: at concentrations up to 100 μM
T2 sequence (Q16760 1-1170 isoform Q16760-2): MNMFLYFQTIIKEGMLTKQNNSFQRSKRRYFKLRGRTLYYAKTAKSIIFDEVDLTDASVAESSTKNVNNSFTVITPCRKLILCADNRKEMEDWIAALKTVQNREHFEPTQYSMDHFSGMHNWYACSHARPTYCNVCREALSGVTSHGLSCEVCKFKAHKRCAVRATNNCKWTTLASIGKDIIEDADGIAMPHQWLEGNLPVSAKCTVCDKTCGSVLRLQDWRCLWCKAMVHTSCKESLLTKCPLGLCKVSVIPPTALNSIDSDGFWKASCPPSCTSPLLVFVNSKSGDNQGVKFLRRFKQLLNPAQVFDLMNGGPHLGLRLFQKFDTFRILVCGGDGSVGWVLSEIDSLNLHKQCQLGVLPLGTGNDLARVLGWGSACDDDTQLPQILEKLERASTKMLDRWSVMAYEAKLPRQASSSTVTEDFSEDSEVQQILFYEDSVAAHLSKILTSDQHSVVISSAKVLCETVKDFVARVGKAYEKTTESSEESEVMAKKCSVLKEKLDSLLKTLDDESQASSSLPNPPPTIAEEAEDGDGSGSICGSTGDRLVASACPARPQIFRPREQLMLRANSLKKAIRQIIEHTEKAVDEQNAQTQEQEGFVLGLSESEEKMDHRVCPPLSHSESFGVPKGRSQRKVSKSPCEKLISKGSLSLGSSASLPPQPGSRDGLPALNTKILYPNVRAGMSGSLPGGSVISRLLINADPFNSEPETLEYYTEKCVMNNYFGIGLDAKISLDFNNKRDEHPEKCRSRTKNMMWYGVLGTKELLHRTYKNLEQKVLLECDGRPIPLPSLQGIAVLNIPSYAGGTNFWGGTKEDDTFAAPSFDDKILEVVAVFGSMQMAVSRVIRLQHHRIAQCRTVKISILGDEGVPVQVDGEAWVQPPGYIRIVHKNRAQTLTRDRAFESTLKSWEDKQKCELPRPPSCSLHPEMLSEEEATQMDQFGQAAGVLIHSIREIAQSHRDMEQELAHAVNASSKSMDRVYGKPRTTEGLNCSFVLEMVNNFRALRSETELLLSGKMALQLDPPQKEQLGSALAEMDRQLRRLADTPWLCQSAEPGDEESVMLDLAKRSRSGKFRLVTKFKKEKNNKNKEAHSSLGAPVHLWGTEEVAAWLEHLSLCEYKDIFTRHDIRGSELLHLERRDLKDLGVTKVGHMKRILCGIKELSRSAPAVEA

PKCα = PKCα (Homo sapiens, UniProt P17252); assay: Specificity test at PKCα; format: biochemical; conditions: at concentrations up to 10 μM
[8] = target: diacylglycerol kinase type ζ (Homo sapiens, UniProt Q13574); assay: Specificity test at recombinant diacylglycerol kinase type ζ; format: biochemical; conditions: at concentrations up to 100 μM
Sequence of diacylglycerol kinase type ζ (Q13574 whole entry): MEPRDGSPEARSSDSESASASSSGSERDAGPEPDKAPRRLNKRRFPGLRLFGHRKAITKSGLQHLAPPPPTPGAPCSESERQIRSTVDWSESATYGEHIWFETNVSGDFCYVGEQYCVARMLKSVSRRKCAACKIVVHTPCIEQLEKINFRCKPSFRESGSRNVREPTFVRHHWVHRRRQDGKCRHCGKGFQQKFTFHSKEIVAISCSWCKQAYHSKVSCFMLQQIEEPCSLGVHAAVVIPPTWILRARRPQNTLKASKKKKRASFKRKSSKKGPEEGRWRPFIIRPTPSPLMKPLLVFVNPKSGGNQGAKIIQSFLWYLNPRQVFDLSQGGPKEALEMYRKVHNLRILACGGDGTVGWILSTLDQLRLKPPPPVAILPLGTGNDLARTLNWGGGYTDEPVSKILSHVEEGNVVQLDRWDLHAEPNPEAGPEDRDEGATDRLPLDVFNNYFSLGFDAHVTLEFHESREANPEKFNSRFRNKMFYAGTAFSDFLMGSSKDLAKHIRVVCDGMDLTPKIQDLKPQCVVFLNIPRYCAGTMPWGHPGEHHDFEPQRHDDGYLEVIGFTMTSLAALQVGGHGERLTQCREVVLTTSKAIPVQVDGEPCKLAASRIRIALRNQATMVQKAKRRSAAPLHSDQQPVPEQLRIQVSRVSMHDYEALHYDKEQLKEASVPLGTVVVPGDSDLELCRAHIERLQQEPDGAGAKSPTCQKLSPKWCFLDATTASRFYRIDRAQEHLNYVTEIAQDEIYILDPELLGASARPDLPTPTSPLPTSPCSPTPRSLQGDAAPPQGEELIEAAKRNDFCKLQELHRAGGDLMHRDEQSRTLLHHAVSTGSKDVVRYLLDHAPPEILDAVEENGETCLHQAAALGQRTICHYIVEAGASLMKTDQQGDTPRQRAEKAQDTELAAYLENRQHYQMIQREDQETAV

[9] = substrate: CCCCCCCCCCCCC/C=C/[C@@H](O)[C@@H](N)CO; assay: Sphingosine kinase assay, recombinant SphK2; format: biochemical, mouse; conditions: other: substrate D-erythro-sphingosine, absence of inhibitor
[10] = substrate: CCCCCCCCCCCCC/C=C/[C@@H](O)[C@@H](N)CO; assay: Sphingosine kinase assay, recombinant SphK1; format: biochemical, human; conditions: other: substrate D-erythro-sphingosine, absence of inhibitor

CCCCCCCCCCCCC/C=C/[C@@H](O)[C@H](N)CO [D-(+)-threo-sphingosine]
Inhibition of the SphKs (SphKs): weak inhibitor

Cn1cc(NC(=O)c2cc(NC(=O)c3cc(NC=O)cn3C)cn2C)cc1C(=O)NCCC(=N)N [Distamycin A]
pKa [1]: 11.6

CCCCCCCCCCCCC/C=C/[C@@H](O)[C@@H](N)CO [Sphingosine, D-erythro-sphingosine]
Km (SphK1): ~10 µM | Km (SphK2): ~5 µM

CCCCCCCCc1ccc(C(=O)N[C@@H](C)C(=N)N)cc1.Cl [compound 9, (S)-N-(1-amino-1-iminopropan-2-yl)-4-octylbenzamide hydrochloride]
Ki (mouse SphK2): 20 µM | Cytotoxicity/death in cell viability assay [2]: did not induce cytotoxicity/death | Serum-induced changes in S1P intracellular concentration [3]: blocked | Cytotoxicity on visual microscopic inspection [4]: not cytotoxic | Blocked serum-induced smooth muscle cell proliferation [5]: blocked | Ki (Human SphK1): 55 µM

CCCCCCCCc1ccc(C(=O)N[C@@H](C)C(=O)O)cc1 [compound 12, (S)-2-(4-octylbenzamido)propanoic acid]
Inhibition of SphK2 (mouse SphK2): no inhibition | Inhibition of SphK1 (Human SphK1): no inhibition

CCCCCCCCc1ccc(C(=O)N[C@@H](C)C(N)=O)cc1 [compound 13, (S)-N-(1-amino-1-oxopropan-2-yl)-4-octylbenzamide]
Inhibition of SphK2 (mouse SphK2): no inhibition | Inhibition of SphK1 (Human SphK1): no inhibition

CCCCCCCCCCCCc1ccc(C(=O)NC2(C(=N)N)CC2)cc1.Cl [compound 23, N-(1-carbamimidoylcyclopropyl)-4-dodecylbenzamide hydrochloride]
Inhibition of diacylglycerol kinase type γ [6]: no inhibition | Inhibition of diacylglycerol kinase type δ1 [7]: no inhibition | Inhibition of PKCα (PKCα): no inhibition | Inhibition of diacylglycerol kinase type ζ [8]: no inhibition

CCCCCCCCCCCCc1ccc(NC(=O)C2(C(=N)N)CC2)cc1.Cl [compound 28, 1-carbamimidoyl-N-(4-dodecylphenyl)cyclopropanecarboxamide hydrochloride]
Inhibition of diacylglycerol kinase type γ [6]: no inhibition | Inhibition of diacylglycerol kinase type δ1 [7]: no inhibition | Ki (mouse SphK2): 6 µM | Inhibition of PKCα (PKCα): no inhibition | Inhibition of diacylglycerol kinase type ζ [8]: no inhibition

B1: mouse SphK2 (Mus musculus) (protein)
chain: MAPPPLLPVAASTPILHGEFGSYPANGPRFALTLTTQALHIQRLRPKPEARPRDGLVSLDEVSGCGTLQSRSPEDTAAYFCIYTYPRGRRGGRRRATRTFRADGATTYEENRAEAQRWATALTCLLRGVPLSGDQEITPELLPRKPRLLILVNPFGGRGLAWQRCMDHVVPMISEAGLSFNLIQTERQNHARELVQGLSLSEWEGIVTVSGDGLLYEVLNGLLDRPDWEDAVRMPIGVLPCGSGNALAGAVNHHGGFEQVVGVDLLLNCSLLLCRGGSHPLDLLSVTLASGSRCFSFLSVAWGFLSDVDIHSERFRALGSARFTLGAVLGLASLHTYRGRLSYLPATTEPALPIPGHSLPRAKSELVLAPAPAPAATHSPLHRSVSDLPLPLPQPALVSPGSPEPLPDLSLNGGGPELTGDWGGAGDAPLSPDPLLPSSPNALKTAQLSPIAEGPPEMPASSGFLPPTHSAPEASTWGPVDHLLPPLGSPLPQDWVTIEGEFVLMLGILPSHLCADLMAAPHARFDDGVVHLCWVRSGISRAALLRILLAMEHGNHFSLGCPHLGYAAARAFRLEPLTPRGLLTVDGELVEYGPIQAQVHPGLATLLTGPAGQKPQA
Km [9]: 5 µM

B2: Human SphK1 (Homo sapiens) (protein)
chain: MDPAGGPRGVLPRPCRVLVLLNPRGGKGKALQLFRSHVQPLLAEAEISFTLMLTERRNHARELVRSEELGRWDALVVMSGDGLMHEVVNGLMERPDWETAIQKPLCSLPAGSGNALAASLNHYAGYEQVTNEDLLTNCTLLLCRRLLSPMNLLSLHTASGLRLFSVLSLAWGFIADVDLESEKYRRLGEMRFTLGTFLRLAALRTYRGRLAYLPVGRVGSKTPASPVVVQQGPVDAHLVPLEEPVPSHWTVVPDEDFVLVLALLHSHLGSEMFAAPMGRCAAGVMHLFYVRAGVSRAMLLRLFLAMEKGRHMEYECPYLVYVPVVAFRLEPKDGKGVFAVDGELMVSEAVQGQVHPNYFWMVSGCVEPPPSWKPQQMPPPEEPL
Km [10]: 10 µM
